Measured values as given in ChEMBL document CHEMBL2396550, “Manzamine A, a marine-derived alkaloid, inhibits accumulation of cholesterol ester in macrophages and suppresses hyperlipidemia and atherosclerosis in vivo” (Bioorg Med Chem, 2013).
Activity calls are given as the source filed them. The calls are words filed in the database; no cut-off is given here.

Tests used:
[1] = target: T1, Sterol O-acyltransferase 1 (Homo sapiens, UniProt P35610); assay: Inhibition of macrophage ACAT (unknown origin)
T1 sequence (P35610 whole entry): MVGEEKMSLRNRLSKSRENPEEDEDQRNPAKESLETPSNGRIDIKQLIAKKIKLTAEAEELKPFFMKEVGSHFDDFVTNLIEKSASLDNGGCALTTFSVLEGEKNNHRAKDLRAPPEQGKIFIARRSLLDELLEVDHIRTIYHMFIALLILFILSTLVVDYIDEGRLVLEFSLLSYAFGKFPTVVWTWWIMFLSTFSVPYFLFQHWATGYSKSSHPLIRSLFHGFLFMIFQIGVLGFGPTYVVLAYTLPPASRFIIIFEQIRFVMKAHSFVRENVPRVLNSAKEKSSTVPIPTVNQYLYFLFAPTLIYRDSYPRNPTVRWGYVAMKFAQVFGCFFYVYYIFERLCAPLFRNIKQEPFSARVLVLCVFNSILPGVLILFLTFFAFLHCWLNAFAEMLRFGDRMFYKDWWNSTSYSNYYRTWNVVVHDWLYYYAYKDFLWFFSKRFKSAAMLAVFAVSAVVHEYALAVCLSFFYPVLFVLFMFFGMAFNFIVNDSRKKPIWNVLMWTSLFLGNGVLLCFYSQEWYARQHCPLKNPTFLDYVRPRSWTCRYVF

MDM [2] = assay: Effect on scavenger receptor-B1 expression in human MDM at 5 to 30 uM after 24 hrs by immunoblot analysis; type: functional
In short: (§1)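 HMDMs exposed 24 h to graded compound concentrations, solubilised in 1% Triton X-100, boiled in SDS sample buffer, then N-glycosidase-treated at 37 °C for 24 h. 10 μg protein run on 10% SDS-PAGE and immunoblotted for human ACAT-1, SR-A (E5) or SR-BI, with β-actin reprobe; band density quantified.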

MDM [3] = assay: Inhibition of endocytic [125I]-acetylated LDL uptake in human MDM at 50 uM after 5 hrs; type: functional
In short: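 Day-7 HMDMs in DMEM with 3% BSA, incubated 5 h at 37 °C with 125I-AcLDL (50 μg/mL, 600 cpm/ng) plus compound. Degradation was measured as TCA-soluble, AgNO3-cleared medium radioactivity. Cell-associated counts came from 0.1 M NaOH lysates after ice-cold PBS/1% BSA washes and were normalised to protein.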

Mus musculus [4] = assay: Antiatherosclerotic activity in apoE-deficient C57BL/6 mouse assessed as decrease in total plasma cholesterol level at 30 mg/kg/day administered through feeding measured after 80 days relative to control; type: functional; set-up: scale not given: the % may be the effect or the level left
[5] = target: T2, Sterol O-acyltransferase 1 (Homo sapiens) (UniProt P35610); assay: (§2) Non-competitive inhibition of microsomal ACAT in human MDM using [14C]oleoyl-CoA as substrate assessed as formation of cholesteryl [14C]-oleate […]
T2 sequence (whole entry): T1 sequence (P35610 whole entry)

[6] = target: T1, Sterol O-acyltransferase 1; assay: as §2
Mus musculus [7] = assay: Antiatherosclerotic activity in apoE-deficient C57BL/6 mouse assessed as decrease in plasma free cholesterol level at 30 mg/kg/day administered through feeding measured after 80 days relative to control; type: functional; set-up: scale not given: the % may be the effect or the level left
[8] = (§3) Antihyperlipidemic activity in human MDM assessed as inhibition of acetylated LDL-induced [3H]-cholesterol ester accumulation after 24 hrs by radioscanner analysis in presence of [3H]-oleate-conjugated BSA; type: functional
In short: (§4)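 Human monocytes from healthy volunteer blood by Ficoll, adhered 1 h, differentiated 7 days in DMEM with 10% pooled human serum. Monolayers incubated 24 h with AcLDL 50 μg/mL plus 0.1 mM [3H]oleate–BSA with or without compound; lipids extracted, [3H]cholesteryl oleate separated by TLC and counted by radioscanner.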

MDM [9] = assay: as §3; type: functional; in short: as §4
MDM [10] = assay: Effect on ACAT expression in human MDM at 5 to 30 uM after 24 hrs by immunoblot analysis; type: functional; in short: as §1
Mus musculus [11] = assay: Antiatherosclerotic activity in apoE-deficient C57BL/6 mouse assessed as decrease in atherosclerotic lesion size in aortic sinus at 30 mg/kg/day administered through feeding measured after 80 days by oil red O/hematoxylin staining assay relative to control; type: functional; set-up: scale not given: the % may be the effect or the level left
CHO [12] = assay: Antihyperlipidemic activity in CHO cells overexpressing human ACAT2 assessed as inhibition of [3H]-cholesterol ester accumulation after 24 hrs by radioscanner analysis in presence of [3H]-oleate-conjugated BSA; type: functional, cell-based; conditions: Cricetulus griseus
In short: (§5)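 CHO cells stably overexpressing human ACAT-1 or ACAT-2, grown in F-12 HAM with 10% FCS and G418 800 μg/mL. Incubated 24 h in medium with 10% FCS, 0.1 mM [3H]oleate–BSA and graded compound concentrations; no AcLDL. Lipids extracted, [3H]CE separated by TLC and counted by radioscanner.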

CHO [13] = assay: Antihyperlipidemic activity in CHO cells overexpressing human ACAT1 assessed as inhibition of [3H]-cholesterol ester accumulation after 24 hrs by radioscanner analysis in presence of [3H]-oleate-conjugated BSA; type: functional, cell-based; conditions: Cricetulus griseus; in short: as §5
MDM [14] = assay: Effect on scavenger receptor-A expression in human MDM at 5 to 30 uM after 24 hrs by immunoblot analysis; type: functional; in short: as §1
[15] = (§6) Antihyperlipidemic activity in apoE-deficient mouse peritoneal macrophages assessed as inhibition of acetylated LDL-induced [3H]-cholesterol ester accumulation after 24 hrs by radioscanner analysis in presence of [3H]-oleate-conjugated BSA; type: functional, cell-based; conditions: Peritoneal macrophage cell
In short: (§7)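 Peritoneal macrophages from apoE-deficient mice, cultured in DMEM with 10% pooled human serum, 37 °C, 5% CO2. [3H]CE accumulation after AcLDL loading was measured by the [3H]oleate/TLC method.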

[16] = system: Peritoneal macrophage cell; assay: as §6; type: functional, cell-based; in short: as §7
[17] = target: T2, Sterol O-acyltransferase 1 (Homo sapiens); assay: (§8) Non-competitive inhibition of human microsomal ACAT1 overexpressed in CHO cells using [14C]oleoyl-CoA as substrate assessed as formation of cholesteryl [14C]-oleate […]
[18] = target: T1, Sterol O-acyltransferase 1; assay: as §8
MDM [19] = assay: Antihyperlipidemic activity in human MDM assessed as inhibition of acetylated LDL-induced [3H]-cholesterol ester accumulation at 20 uM after 24 hrs by radioscanner analysis in presence of [3H]-oleate-conjugated BSA; type: functional
In short: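 Monocytes were isolated from healthy-volunteer blood on Ficoll, allowed to adhere for 1 h, then differentiated for 7 days into macrophages in DMEM with 10% pooled human serum. The macrophages were incubated for 24 h at 37 °C in 5% CO2 with 50 μg/mL AcLDL, 0.1 mM BSA-conjugated [3H]oleate and 20 μM sample. Cellular lipids were extracted, [3H]CE was separated by TLC, and it was quantified by radioscanner.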

[20] = Cytotoxicity against human MDM assessed as inhibition of acetylated LDL-induced [3H]-triglyceride synthesis at 50 uM after 24 hrs by radioscanner analysis in presence of [3H]-oleate-conjugated BSA
In short: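 HMDMs incubated 24 h with AcLDL 50 μg/mL and 0.1 mM [3H]oleate–BSA with or without compound; extracted lipids assayed for TG-[3H]oleate radioactivity.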

Mus musculus [21] = assay: Antiatherosclerotic activity in apoE-deficient C57BL/6 mouse assessed as decrease in plasma triglyceride level at 30 mg/kg/day administered through feeding measured after 80 days relative to control; type: functional; set-up: scale not given: the % may be the effect or the level left
[22] = Cytotoxicity against human MDM assessed as cell viability at 50 uM after 24 hrs by WST-8 assay
In short: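 HMDMs seeded at 1×10^4 per well, treated with compound; viability read by WST-8 assay.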

[23] = (§9) Inhibition of microsomal ACAT in apoE-deficient mouse peritoneal macrophage using [14C]oleoyl-CoA as substrate assessed as formation of cholesteryl [14C]-oleate […] by TLC analysis
Mus musculus [24] = species: Mus musculus; assay: as §9
[25] = Cytotoxicity against human MDM assessed as change in cell morphology at 50 uM
[26] = target: T3, Sterol O-acyltransferase 2 (Homo sapiens) (UniProt O75908); assay: (§10) Non-competitive inhibition of human microsomal ACAT2 overexpressed in CHO cells using [14C]oleoyl-CoA as substrate assessed as formation of cholesteryl [14C]-oleate […]
T3 sequence (whole entry): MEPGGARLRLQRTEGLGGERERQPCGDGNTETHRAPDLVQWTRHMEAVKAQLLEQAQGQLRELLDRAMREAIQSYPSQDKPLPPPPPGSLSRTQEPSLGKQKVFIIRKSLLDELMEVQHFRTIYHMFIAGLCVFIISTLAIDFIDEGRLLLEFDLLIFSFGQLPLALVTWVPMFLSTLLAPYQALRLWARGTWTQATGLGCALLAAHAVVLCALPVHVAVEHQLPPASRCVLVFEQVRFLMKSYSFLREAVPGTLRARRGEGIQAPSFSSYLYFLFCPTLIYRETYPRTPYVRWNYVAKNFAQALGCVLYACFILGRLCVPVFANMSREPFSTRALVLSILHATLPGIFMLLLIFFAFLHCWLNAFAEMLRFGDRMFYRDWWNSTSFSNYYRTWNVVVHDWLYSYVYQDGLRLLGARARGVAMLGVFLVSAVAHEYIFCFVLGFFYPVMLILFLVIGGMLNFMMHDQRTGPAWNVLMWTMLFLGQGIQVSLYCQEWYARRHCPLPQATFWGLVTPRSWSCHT

[27] = target: T4, Sterol O-acyltransferase 2 (Homo sapiens, UniProt O75908); assay: as §10
T4 sequence (O75908 whole entry): T3 sequence (whole entry)

Mus musculus [28] = assay: Antiatherosclerotic activity in apoE-deficient C57BL/6 mouse assessed as decrease in plasma LDL cholesterol level at 30 mg/kg/day administered through feeding measured after 80 days relative to control; type: functional; set-up: scale not given: the % may be the effect or the level left
[29] = target: T1, Sterol O-acyltransferase 1
[30] = target: T4, Sterol O-acyltransferase 2; assay: Inhibition of ACAT2 in human MDM assessed as inhibition of acetylated LDL-induced cholesterol ester accumulation after 1 hr by HPLC analysis
[31] = target: T4, Sterol O-acyltransferase 2; assay: Inhibition of macrophage ACAT2 (unknown origin)
[32] = target: T1, Sterol O-acyltransferase 1; assay: Inhibition of ACAT1 (unknown origin)
[33] = Inhibition of microsomal ACAT in cholesterol-fed JW rabbit intestine using [14C]oleoyl-CoA as substrate incubated for 5 mins prior to substrate addition measured after 5 to 10 mins by liquid scintillation counting analysis; type: microsomes, Oryctolagus cuniculus

For `CCCCCCCCCN(CC(C)(C)C)C(=O)N[C@H]1CCCC[C@@H]1OC(=O)CCNC(=O)[C@@H]1OC(C)(C)OCC1(C)C`, the IC50 [1] was 0.032 µM.
For `O[C@]12C=C(c3nccc4c3[nH]c3ccccc34)[C@@H]3CCN(CCCC/C=C\CC1)C[C@@]31C[C@@H]3/C=C\CCCCN3[C@H]12` [MANZAMINE A], the Activity (MDM [2]) was “inactive”, the inhibition (MDM [3]) was “Active” and the Activity (Mus musculus [4]) was 40%. The inhibition [5] was “Dose-dependent effect”, the IC50 [6] was 6.4 µM and the Activity (Mus musculus [7]) was 20%. For the same compound, the IC50 [8] was 4.1 µM, the inhibition (MDM [9]) was “Dose-dependent effect” and the Activity (MDM [10]) was “inactive”. For the same compound, the Activity (Mus musculus [11]) was 45%, the inhibition (CHO [12]) was “Dose-dependent effect” and the inhibition (CHO [13]) was “Dose-dependent effect”. The Activity (MDM [14]) was “inactive”, the IC50 [15] was 6.2 µM and the inhibition [16] was “Dose-dependent effect”. For the same compound, the inhibition [17] was “Dose-dependent effect”, the IC50 [18] was 6.2 µM and the inhibition (MDM [19]) was “Active”. The Activity [20] was “Toxic”, the Activity (Mus musculus [21]) was 50% and the Activity [22] was “Toxic”. The IC50 [23] was 5.8 µM, the inhibition (Mus musculus [24]) was “Dose-dependent effect” and the Activity [25] was “Toxic”. The inhibition [26] was “Dose-dependent effect”, the IC50 [27] was 4.8 µM and the Activity (Mus musculus [28]) was 40%.
In the case of `Oc1cccc2c1[nH]c1c(C3=C[C@@]4(O)CC/C=C\CCCCN5CC[C@@H]3[C@]3(CC6/C=C\CCCCN6[C@H]34)C5)nccc12` (some centres undefined), the inhibition (MDM [19]) is reported as “Active”.
In the case of `O=C1CCCN2[C@@H]3[C@@]45CN6CCCC/C=C\CC[C@@]3(C=C(c3nccc7c3[nH]c3ccccc37)[C@@H]4CC6)O[C@]2(CC1)C5`, the inhibition (MDM [19]) is reported as “Active”.
Work on `CC(C)c1cc(C(C)C)c(CC(=O)NS(=O)(=O)Oc2c(C(C)C)cccc2C(C)C)c(C(C)C)c1` [AVASIMIBE] yielded an IC50 [29] of 23.5 µM and an IC50 [30] of 9.2 µM.
For `Oc1ccc2[nH]c3c(C4=C[C@@]5(O)CC/C=C\CCCCN6CCC4[C@]4(C[C@@H]7/C=C\CCCCN7[C@H]45)C6)nccc3c2c1` (some centres undefined), the inhibition (MDM [19]) was “Active”.
In the case of `O=CC1=C[C@@]2(O)CC/C=C\CCCCN3CC[C@@H]1[C@]1(C[C@@H]4/C=C\CCCCN4[C@H]12)C3`, the inhibition (MDM [19]) is reported as “Active”.
With `c1ccc2c(c1)[nH]c1cnccc12` the inhibition (MDM [19]) was “Active”.
Work on `CCCCCCCCN1CCc2c(C)c(CC(=O)O)c(C)c(NC(=O)C(C)(C)C)c21` [PACTIMIBE] yielded an IC50 [31] of 3 µM and an IC50 [32] of 4.9 µM.
Compound `CN(C)c1ccc(NC(=O)N(C[C@H]2CC[C@H](CN(C(=O)Nc3ccc(N(C)C)cc3)C3CCCCC3)CC2)C2CCCCC2)cc1` has an IC50 [33] of 0.0076 µM.
With `O[C@H]1/C=C/C[C@]2(O)C=C(c3nccc4c3[nH]c3ccccc34)[C@@H]3CCN(CCCC1)C[C@@]31C[C@@H]3/C=C\CCCCN3[C@H]12` the inhibition (MDM [19]) was “Active”.
